Measured values: ChEMBL document CHEMBL4513216, “Probing the Open Global Health Chemical Diversity Library for Multistage-Active Starting Points for Next-Generation Antimalarials” (ACS Infect Dis, 2020)

Test: Toxicity liver stage against HepG2, at 10uM
Format: cell-based
Parameters: test concentration 10 uM, cell line HepG2-A16-CD81EGFP
Conditions: human, HepG2-A16-CD81EGFP cells; read-out: INHIBITION
Procedure, shortened: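 Uninfected HepG2-A16-CD81EGFP cells, 3 × 10^3 per well, 1536-well, plated on prespotted compound at 10 μM final, parasite-free screening media added to match infected plates; puromycin 10 μM positive, DMSO 0.5% negative; run in parallel with 48 h PbLuc assay at 37 °C, 5% CO2; viability by CellTiter-Glo luminescence, normalized to controls.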

Structure (SMILES) | cytotoxicity at 10 µM
CS(=O)(=O)N1Cc2cnn(CC3CC3)c2C(COCC2CC2)C1 (centres undefined) | 9.43%
COc1c(C(=O)NC(C)Cc2ccccc2Cl)c(C)nn1C (centres undefined) | -0.686%
Cc1cccc(CN2CCN(C(=O)c3cc(C4CC4)[nH]n3)CC2)c1 | -5.38%
COC(=O)N1CCN(Cc2ccccc2C(C)(C)C#N)CC1 | -3.53%
CCn1cnnc1C1CCN(C(=O)c2cnc3ccccc3n2)CC1 | -8.59%
Cc1noc(C2CCN(C(=O)c3ccc(C(F)(F)F)nc3)CC2)n1 | -6.16%
CNC(=O)C(NC(=O)CCc1cccc(OC2CCCC2)c1)C(C)C (centres undefined) | 10.9%
Cc1nc(CN2C[C@@H]3CN(C(=O)c4ccco4)C[C@@H]3C2=O)cs1 | -77.7%
COc1cc(C)nc(N2CCN(C(C)c3nc(C)no3)CC2)n1 (centres undefined) | 3.55%
CC(=O)N1CCC2(CC1)CN(C(=O)c1cccnc1)c1ccc(F)cc12 | -108%
O=C(O)CCC(=O)Nc1nn(Cc2ccccc2Cl)cc1Cl | 7%
COc1cccc2c1OCC(C(=O)N1CCC(N3CCSCC3)CC1)C2 (centres undefined) | 2.24%
Cc1ccccc1SC1CCN(C(=O)CCCS(N)(=O)=O)CC1 | -7.76%
Cc1ccc(CN2CC[C@H]3OCC[C@@]3(C(=O)N3CCCO3)C2)o1 | 8.83%
O=C(CN1CCN(CC(O)C2CC2)CC1)NCc1ccc(F)cc1 (centres undefined) | -0.084%
O=C(CCc1ccc(O)cc1)N1CCC(Cc2ccc(CO)cc2)C1 (centres undefined) | 14.8%
CC(C)[C@@H]1CN(C(=O)C2(c3ccccc3)CCN(C)CC2)C[C@H]1N(C)C | -32%
COc1ccccc1NC(=O)NCCCC(=O)Nc1cn[nH]c1 | -9.55%
CN(C)C(=O)CCCS(=O)(=O)Cc1cc(Cl)c2c(c1)OCCO2 | 2.47%
CCN1CCc2[nH]cnc2C12CCN(c1ccc(Cl)cn1)CC2 | 6%
Cc1cccc(CN2C(=O)C[C@H]3[C@@H]2CCN3Cc2cccs2)n1 | -79.6%
Cc1cnc(C(=O)N2CCN(c3ncc4c(n3)CCOC4)CC2)cn1 | 4.91%
Cc1cncc(C(=O)N2CC[C@@]3(C[C@H](NS(C)(=O)=O)CCO3)C2)c1 | -73.6%
O=C(c1cccnc1)N1CCc2[nH]nc(Nc3ccccc3)c2C1 | 6.83%
COCCNC(=O)[C@H]1C[C@@H]2CCN(c3ncccn3)C[C@@H]2O1 | -0.785%
CC(=O)NCCNC(=O)CN1CCCC(Cn2cncn2)C1 (centres undefined) | -18.9%
Cc1cn2nc(Sc3nnc(C(C)C)n3C)sc2n1 | 2.3%

Structure (SMILES) | cytotoxicity at 10 µM
Cc1nc(CN2CCO[C@H]3[C@@H](OCc4cccnc4)CC[C@@H]32)cs1 | -0.587%
CC(C)n1ccnc1CNC(=O)c1cccc(CCC(C)(C)O)c1 | -36.4%
COc1ccc(-c2ncccc2C(=O)N2C[C@@H]3CC[C@H]2C3)cn1 | 6.42%
O=C(CCn1c(C(F)F)cc2cccnc21)NC1CCCC1 | -40.5%
O=C(c1ccc(Cl)cc1)N1CCn2c(nn(-c3ccncc3)c2=O)C1 | 27.5%
Cc1noc2ncc(C(=O)N3CCCC(n4ccnc4C)C3)cc12 (centres undefined) | -13.4%
CN1CCN(c2ncc(-c3cnccn3)c([C@H]3CCCO3)n2)CC1 | -20%
CN(Cc1cc2ccccc2o1)S(C)(=O)=O | 1.66%
COCC(=O)N1CCC(c2cc(-c3ccc(C)cc3)n[nH]2)C1 (centres undefined) | -3.39%
CN(C)CCN1CCCC12CCN(C(=O)c1cnccn1)CC2 | 4.99%
OC(COCc1ccco1)CN1CCc2c(ncn2C2CC2)C1 (centres undefined) | -0.885%
CCN(CC)C(CNCc1ccc(O)cc1)c1ccco1 (centres undefined) | 1.29%
NCC1CCCCN1C(=O)Cc1ccc(F)c(F)c1 (centres undefined) | -1.5%
CCc1nc(CN2CCN(C(=O)Cc3c(C)noc3C)CC2)cs1 | -0.549%
O=C(Cn1c(=O)n(Cc2ccco2)c2ncccc21)Nc1ccccn1 | 0.822%
COc1ccc(C)cc1CC(=O)N1CC[C@@]2(CCCO2)[C@@H](O)C1 | -1.47%
CS(=O)(=O)Cc1nc(CN2CC=C(c3ccccc3)CC2)cs1 | 5.27%
CC1N(C)C(=O)COC12CCN(C(=O)CCc1ccccc1)CC2 (centres undefined) | 0.227%
CNCC(=O)N1CC(c2cc(Nc3ncccn3)nc(C)n2)C1 | 4.19%
COC(=O)N1CC[C@@]2(C1)[C@H](OC)CN(c1ccccc1)S2(=O)=O | 5.78%
CC(=O)NCCNC(=O)NCC1Cc2ccccc2O1 (centres undefined) | -1.83%
CCC(=O)N1CCCC1c1ccsc1 (centres undefined) | -6.05%
COCCCN1CCC(NC(=O)C2CC2)CC1 | -5.02%
CC(C)OCCN1CCC(N2CCN(C)C2=O)CC1 | -11.4%
Cc1cnn(CC2CCCCN2C(=O)Cc2csc(C)n2)c1 (centres undefined) | 2.26%
Cc1ccc(NC(=O)C2CSCN2C(=O)c2ccncc2)c(C)c1 (centres undefined) | -10.4%
COc1cccc(C2CN(CCc3ccncc3)CCO2)c1 (centres undefined) | -10.1%
